An excerpt weighted towards active compounds, which were near 2.2% of everything screened.
NR2E3 ag-1: agonists of human nuclear receptor NR2E3. 320,000 compounds, 0.12% hits. Q9Y5X4. GST-NR2E3/biotin-RetCOR TR-FRET, 1536-well. inhibition of corepressor binding, % at 4.78 µM;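 active = percent inhibition above the cutoff of mean plus 3 SD of all tested compounds, set per screening campaign, cut at about 20% in these data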
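system = GST-tagged NR2E3 plus biotinylated RetCOR corepressor | input = 1.35 nM GST-NR2E3 | also added = 7 nM biotin-RetCOR | schedule = 5 h incubation at 4 °C | measured by = TR-FRET with europium anti-GST and streptavidin-D2, 340 nm excitation | read-out = percent loss of FRET ratio relative to control wells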
GalR3 antagonist: human GalR3 antagonism | inhibition, % at 3 µM | HEK293 GalR3-CNG cAMP membrane potential fluorescence; galR3 body fused to GalR1 C-terminus | O60755 | 360,000 compounds, 0.44% hits;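 active = inhibition above the screen-wide average plus 3 SD, cut at about 13% in these data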;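 note: forskolin and galanin both at EC90 stimulate the cells; cAMP rise reported by CNG channel membrane potential dye signal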
Target sequence (O60755 1-299 limits assumed): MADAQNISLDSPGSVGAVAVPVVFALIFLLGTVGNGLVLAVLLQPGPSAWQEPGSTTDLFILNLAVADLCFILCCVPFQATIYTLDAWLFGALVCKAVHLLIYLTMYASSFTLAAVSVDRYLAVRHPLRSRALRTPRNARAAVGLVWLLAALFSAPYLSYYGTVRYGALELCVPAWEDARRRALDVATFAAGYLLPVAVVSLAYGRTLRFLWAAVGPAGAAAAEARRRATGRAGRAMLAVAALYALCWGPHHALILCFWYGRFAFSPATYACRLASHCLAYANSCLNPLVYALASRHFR
NR2E3 ag-2: activates human NR2E3 receptor; Q9Y5X4; CHO-S Gal4-NCOR/VP16-NR2E3 two-hybrid, luciferase; inhibition of corepressor binding, % at 3.98 µM; 360,000 compounds, 0.35% hits;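 active = inhibition above the mean of all tested compounds plus 3 SD, cut at about 70% in these data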;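 note: higher means lower luciferase signal from less NR2E3 corepressor binding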
SMARCA2 act: SMARCA2 function activation, primary screen. MG213 cells, MMTV-luciferase reporter, dexamethasone, overnight. activation, % at 9.1 µM. AID 652017. 370,000 compounds, 1% hits; in the data active = activation above about 7.8%
NR2F2 inh: inhibitors of human COUP-TFII (NR2F2). P24468. HEK293T NGFI-A luciferase reporter, luminescence. inhibition, % at 8.6 µM. 370,000 compounds, 0.7% hits. AID 686940;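 active = inhibition above a per-plate cutoff, mean inhibition of test wells between control levels plus 3 SD, cut at about 38% in these data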;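 note: cells cotransfected with COUP-TFII expression vector driving the NGFI-A reporter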
Target sequence (P24468 whole entry, looked up): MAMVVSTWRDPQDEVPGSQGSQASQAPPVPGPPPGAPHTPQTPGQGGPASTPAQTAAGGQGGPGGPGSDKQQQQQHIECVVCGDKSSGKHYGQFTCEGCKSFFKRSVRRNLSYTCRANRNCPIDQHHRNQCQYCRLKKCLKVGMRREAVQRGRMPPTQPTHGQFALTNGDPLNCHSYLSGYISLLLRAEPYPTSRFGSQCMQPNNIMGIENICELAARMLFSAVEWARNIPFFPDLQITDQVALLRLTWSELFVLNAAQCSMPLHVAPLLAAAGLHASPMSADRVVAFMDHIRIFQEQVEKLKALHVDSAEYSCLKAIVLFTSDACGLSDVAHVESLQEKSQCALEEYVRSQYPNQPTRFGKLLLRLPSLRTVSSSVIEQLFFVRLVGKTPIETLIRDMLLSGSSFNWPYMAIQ
Gal4-VP16 ctr: inhibits VP16 reporter, flagging COUP-TFII antagonist hits; shares compounds with NR2F2 inh; HEK293 Gal4-VP16 luciferase reporter, luminescence; inhibition, % at 8.5 µM; 2,500 compounds, 25% hits; AID 687007; in the data active = inhibition above about 13%
COUP-TFII conf: COUP-TFII (NR2F2) inhibition, confirmation assay | HEK293 NGFI-A luciferase reporter, luminescence | shares compounds with NR2F2 inh | 2,500 compounds, 45% hits | inhibition, % at 8.5 µM | AID 687008;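 active = mean inhibition over three repeats above a set limit taken from the earlier primary screen, cut at about 38% in these data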
Each line names hits and unclear results; the compound was inactive in the other large screens (follow-up assays come after a bar, where shown).

CC(C)(C)NC(=O)C(=O)N/N=C/c1ccc(Br)cc1	none
O=S1(=O)c2ccc(Br)cc2OC[C@@H](c2ccccc2)N1Cc1cn(Cc2ccccc2)nn1	none (no result: NR2E3 ag-1, GalR3 antagonist, NR2E3 ag-2)
CC(=O)C1=C(C)N(Cc2ccc(Cl)cc2)C(=S)NC1c1ccc(Cl)cc1 (stereo not drawn)	none (no result: NR2E3 ag-1, NR2E3 ag-2)
CCCOc1ccc(C2C(C(=O)c3cc4ccccc4o3)=C(O)C(=O)N2c2cc(C)on2)cc1 (stereo not drawn)	none
O=S(=O)(/N=C(/c1ccccc1)N1CCOCC1)c1ccc(Br)cc1	none
Cc1nc(NCc2ccccn2)c2ccccc2n1	NR2F2 inh 43.0 | Gal4-VP16 ctr inactive | COUP-TFII conf inactive
O=C(/C=C/c1ccc([N+](=O)[O-])cc1)c1ccccc(=O)c1O	NR2F2 inh 43 (no result: NR2E3 ag-1) | Gal4-VP16 ctr inactive | COUP-TFII conf 59
CCOc1ccc(C2C(C#N)=C(N)SC(N)=C2C#N)c(OCC)c1	none
N#Cc1c(NC(=O)CSc2ncn[nH]2)sc2c1CCCC2	NR2F2 inh 76.8 | Gal4-VP16 ctr 78.5 | COUP-TFII conf 74.3
CCOC(=O)c1csc(NC(=O)C2CCCN(S(=O)(=O)c3ccc([N+](=O)[O-])cc3)C2)n1 (stereo not drawn)	NR2F2 inh 45.6 (no result: NR2E3 ag-1, GalR3 antagonist, NR2E3 ag-2) | Gal4-VP16 ctr inactive | COUP-TFII conf inactive
CC(=C\c1ccccc1)/C=C1/SC(=S)N(CCCC(=O)O)C1=O	NR2F2 inh 38 (no result: NR2E3 ag-1) | Gal4-VP16 ctr 73 | COUP-TFII conf 51
COc1ccc(/C=C/C(=O)Nc2ccccc2C(=O)O)cc1OC	NR2F2 inh 59.6 | Gal4-VP16 ctr inactive | COUP-TFII conf inactive
O=C1c2ccccc2C(Nc2ccc(F)c(Cl)c2)N1c1ccccn1 (stereo not drawn)	none (no result: GalR3 antagonist)
COC(=O)c1ccccc1NS(C)(=O)=O	NR2F2 inh 103 | Gal4-VP16 ctr inactive | COUP-TFII conf inactive
Cc1c(CC(=O)NCCCC(=O)O)c(=O)oc2cc3c(cc12)CCC(C)(C)O3	NR2F2 inh 51.1 | Gal4-VP16 ctr 61.0 | COUP-TFII conf inactive
COc1ccc(CCNC(=O)c2cccc(S(=O)(=O)N3CCCC3)c2)cc1OC	none
COC(=O)c1cc2c(c3c4cc(OC)ccc4n(S(=O)(=O)c4ccc(OC)cc4)c13)C(=O)N(Cc1ccccc1)C2	none (no result: NR2E3 ag-1, NR2E3 ag-2)
C/C(=N/NC(=O)Cc1c(C)[nH][nH]c1=O)c1ccc(O)cc1	none
Cc1cccc(Nc2ncnc3ccc(Br)cc23)c1	NR2F2 inh 45 | Gal4-VP16 ctr inactive | COUP-TFII conf inactive
CCCN(CC1CC1)c1nc(C)nc2c1nnn2Cc1ccccc1	none (no result: NR2E3 ag-1, GalR3 antagonist, NR2E3 ag-2)
CC(=O)N1CCOc2ccc(S(=O)(=O)NCC3CCC(C(=O)Nc4ccc(C)cn4)CC3)cc21 (stereo not drawn)	NR2F2 inh 38.6 | Gal4-VP16 ctr inactive | COUP-TFII conf inactive
COc1ccc(-n2c(SC/C=C/c3ccccc3)nnc2-c2cccs2)cc1	none (no result: NR2E3 ag-1, GalR3 antagonist, NR2E3 ag-2)
COc1ccc(CCNC(=O)C(=O)NCC2OCCN2S(=O)(=O)c2ccc(Cl)cc2)cc1OC (stereo not drawn)	NR2F2 inh 42.4 (no result: GalR3 antagonist) | Gal4-VP16 ctr inactive | COUP-TFII conf inactive
COC(=O)CN1CCN(C(=O)c2nocc2C)CC1	none (no result: NR2E3 ag-1, GalR3 antagonist, NR2E3 ag-2)
COc1ccc(C(=O)N2CCN(C3CCC(c4ccccc4)CC3)CC2)cc1OC (stereo not drawn)	NR2F2 inh 41.2 | Gal4-VP16 ctr inactive | COUP-TFII conf inactive
CCCCN1CCS(=O)(=O)N(Cc2ccc(Cl)cc2)C(C(=O)OC)C1 (stereo not drawn)	none (no result: NR2E3 ag-1, GalR3 antagonist, NR2E3 ag-2)
O=C(O)CCCc1nc(-c2ccc(Cl)cc2)no1	NR2F2 inh 44 | Gal4-VP16 ctr 32 | COUP-TFII conf inactive
O=C1CSc2ccc(C(=O)Nc3cccc(S(=O)(=O)Nc4ccc(Br)cc4)c3)cc2N1	NR2F2 inh 74.5 | Gal4-VP16 ctr inactive | COUP-TFII conf inactive
COc1cccc(CN2C(=O)C(C)N(C(=O)c3c(F)cccc3F)c3ccccc32)c1 (stereo not drawn)	NR2F2 inh 50.2 | Gal4-VP16 ctr inactive | COUP-TFII conf inactive
O=C(NCCc1ccccc1)c1ccc2c(c1)OCCO2	NR2F2 inh 71 | Gal4-VP16 ctr 36 | COUP-TFII conf 53
CCCCCCCCN1C(=O)[C@@H](CC(=O)NCCc2ccccc2OC)C[C@@]2(C(=O)OC)C1=C[C@H](COCc1ccccc1)O[C@@H]2C	none (no result: NR2E3 ag-1, GalR3 antagonist, NR2E3 ag-2)
COc1cccc(/C=N/Nc2ccc(C(=O)O)cc2)c1O	NR2F2 inh 69.1 | Gal4-VP16 ctr 65.1 | COUP-TFII conf 92.1
CC(=O)c1cc(-c2cccc(Cl)c2O)c(=O)n2c1CCC2	none (no result: NR2E3 ag-1, GalR3 antagonist, NR2E3 ag-2)
CCOc1ccc(C(=O)Nc2nc3ccccc3[nH]2)cc1OCC	NR2F2 inh 52 | Gal4-VP16 ctr inactive | COUP-TFII conf inactive
COc1ccc(N2CCCN(CC(=O)Nc3ccc(Cl)c(Cl)c3)CC2)cc1	none (no result: NR2E3 ag-1, GalR3 antagonist, NR2E3 ag-2)
COc1cccc(/C=C2\SC(=S)N(CCCC(=O)N3CCCCC3CCO)C2=O)c1 (stereo not drawn)	NR2F2 inh 39 | Gal4-VP16 ctr 31 | COUP-TFII conf inactive
c1ccc(-c2noc(-c3ccccc3-c3ccccc3)n2)cc1	none
COc1ccc(/C=C2/SC(=S)N(CCC(=O)O)C2=O)cc1	NR2F2 inh 46 | Gal4-VP16 ctr inactive | COUP-TFII conf 56
O=C(Nc1nc2ccccc2[nH]1)c1ccccc1F	NR2F2 inh 62 | Gal4-VP16 ctr 33 | COUP-TFII conf 48
CC1CCc2c(sc(NC(=O)CSc3ncn[nH]3)c2C#N)C1 (stereo not drawn)	NR2F2 inh 85.9 | Gal4-VP16 ctr 79.9 | COUP-TFII conf 84.1
CC1COCC(C)N1S(=O)(=O)c1ccc2c(c1)CCN2C(=O)C1CCC1 (stereo not drawn)	none (no result: NR2E3 ag-1, GalR3 antagonist, NR2E3 ag-2)
c1ccc(OCc2nc3ccccc3s2)cc1	none
CC1C(=O)N(Cc2ccccc2F)c2ccccc2N1C(=O)c1c(F)cccc1F (stereo not drawn)	NR2F2 inh 47.4 | Gal4-VP16 ctr inactive | COUP-TFII conf inactive
O=C(/C=C/c1ccccc1)NNC(=O)c1cccc(Cl)c1	none
CCc1nc(NCc2ccccn2)c2oc3ccccc3c2n1	NR2F2 inh 39.0 | Gal4-VP16 ctr inactive | COUP-TFII conf inactive
N#Cc1c(NC(=O)CCCC(=O)O)sc2c1CCCCC2	NR2F2 inh 46.3 | Gal4-VP16 ctr 16.7 | COUP-TFII conf inactive
CC(=O)C(C(C)=O)c1c(Cl)c(O)c(O)c2c(C(=O)c3ccccc3)coc12	NR2F2 inh 67.5 | Gal4-VP16 ctr 14.1 | COUP-TFII conf 59.9
CC(=O)c1cn(CC(=O)Nc2ccccc2)c2ccccc12	NR2F2 inh 47 | Gal4-VP16 ctr inactive | COUP-TFII conf inactive
Cc1noc(C)c1COc1ccccc1C(=O)N(C)Cc1ccc(C(C)(C)C)cc1	NR2F2 inh 40.7 | Gal4-VP16 ctr inactive | COUP-TFII conf inactive

Compound activity: PubChem BioAssay, The Scripps Research Institute Molecular Screening Center
